Screens from PubChem.
KCNQ1 act: potentiators or activators of KCNQ1 channel, primary screen, cell-based, thallium flux, high-throughput | AID 2648, 2010 | 310,000 tested, 0.35% active | B-score at 10 µM | Potassium voltage-gated channel subfamily KQT member 1 (Homo sapiens), P51787 | CHO-K1 KCNQ1, thallium flux FluxOR fluorescence; stronger effect = higher value;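 active means fluorescence ratio B-score, a plate-corrected score, at least three library SD, with initial intensity B-score within 5 SD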
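Doses: Single concentration per compound, DMSO matched to controls | Test system: KCNQ1-transfected CHO-K1 cells | Timing: 90 min dye loading and 20 min compound exposure, both at room temperature | Measured by: Kinetic FluxOR thallium fluorescence, 10-s 1-Hz baseline, 110-s post-stimulus read | Medium: Assay buffer with matched DMSO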
Kir21 block: inhibitors of mouse Kir2.1 inward-rectifier potassium channel. Inward rectifier potassium channel 2 (Mus musculus), P35561. HEK293-Kir2.1, FluxOR thallium flux fluorescence; stronger effect = lower value. B-score at 10 µM. 310,000 tested, 0.85% active;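 active means fluorescence ratio B-score at or below minus 3 SD of library scores, with starting-brightness B-score within 2 SD, cut at about -4.2 in these data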;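 further: channel flux triggered by added potassium and thallium sulfate stimulus; B-score of peak minus minimum fluorescence over baseline after thallium stimulus; more negative B-score means stronger Kir2.1 block with less thallium influx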
KCNQ1 inh: inhibitors of human KCNQ1 channel, primary screen, cell-based, thallium flux, high-throughput; Potassium voltage-gated channel subfamily KQT member 1 (Homo sapiens), P51787; CHO-K1 KCNQ1, FluxOR thallium flux fluorescence; stronger effect = higher value; B-score at 10 µM; 310,000 tested, 1.3% active; AID 2642, 2010;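 active means compounds whose thallium flux B-score, printed positive for inhibition, exceeds three library SD while starting fluorescence stays within three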;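 further: channel opened by potassium depolarization with thallium stimulus after 20 min compound exposure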
KCNK3 block: human KCNK3 channel inhibitors, primary screen, CHO cells, FluxOR thallium flux, B-score; 340,000 tested, 0.84% active; Potassium channel subfamily K member 3 (Homo sapiens), O14649; AID 602410, 2012; FluxOR fluorescence; stronger effect = lower value; B-score at 10 µM;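 active means B-score under library mean minus 4 SD, starting fluorescence ratio at most library mean plus 5 SD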;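 further: more negative B-score means stronger inhibition of thallium flux through KCNK3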
KCNK9 block: KCNK9 potassium channel inhibitors, primary screen, HEK293 cells, thallium flux; B-score at 10 µM; FluxOR thallium flux fluorescence; stronger effect = lower value; AID 488922, 2010; 310,000 tested, 1.2% active; Potassium channel subfamily K member 9 (Homo sapiens), Q9NPC2;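 active means ratio B-score over 3 SD below the library mean, with starting fluorescence within 5 SD of its mean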;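 further: negative B-score means less thallium flux so channel inhibition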
Target sequence (Q9NPC2 whole entry, looked up): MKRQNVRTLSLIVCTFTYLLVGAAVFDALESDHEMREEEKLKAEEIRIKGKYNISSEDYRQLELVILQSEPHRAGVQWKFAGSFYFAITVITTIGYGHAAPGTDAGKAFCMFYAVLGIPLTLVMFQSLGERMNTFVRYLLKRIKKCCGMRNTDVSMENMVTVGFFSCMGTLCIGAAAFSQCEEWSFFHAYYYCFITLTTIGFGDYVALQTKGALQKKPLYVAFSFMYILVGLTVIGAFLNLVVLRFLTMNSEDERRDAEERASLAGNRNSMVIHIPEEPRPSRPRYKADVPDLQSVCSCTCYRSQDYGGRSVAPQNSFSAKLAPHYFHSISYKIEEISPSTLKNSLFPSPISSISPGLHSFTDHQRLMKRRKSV
hERG protect: hERG rescue from dofetilide block, primary screen, cell-based, CHO-hERG, FluxOR thallium flux, dofetilide IC70. Voltage-gated inwardly rectifying potassium channel KCNH2 (Homo sapiens), Q12809. dofetilide IC70 present. activation (rescue from dofetilide block), less the hit threshold, % at 10 µM. 310,000 tested, 0.51% active;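 active means activation above the mean of controls blocked by dofetilide plus 5 SD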;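 further: thallium influx through hERG after potassium depolarization seen as dye fluorescence rise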
Each line names hits and unclear results; the compound was inactive in the other large screens. Shown are actives, neighbours in structure and some others; about 3.7% of the full set was active somewhere.

O=C(Nc1ccccc1Cl)c1cc2ccccc2o/c1=N\O	none
N#Cc1nc(-c2ccccc2Cl)oc1NCc1ccco1	KCNK9 block -7.5
Clc1ccc(C(c2ccccc2)N2CCN(c3ccccn3)CC2)cc1 (centres undefined)	KCNK9 block -7.3
COC(=O)c1c(NC(=O)C(C)(C)C)csc1C	hERG protect 8.2
Cc1cc(C(=O)Nc2ccc(Br)cc2)cs1	none
COc1cccc(C(=O)NCc2ccc(N3CCN(C(=O)OC(C)(C)C)CC3)cc2)c1	none
CCn1c(COc2cccc3ccccc23)nnc1SCC(=O)OC1CCCCC1	KCNQ1 inh 10
CCN(c1ccc(OC)cc1)S(=O)(=O)c1cc(-c2cc(C)no2)ccc1OC	none
O=C(Nc1ccc2c(c1)CN(Cc1ccc(CO)o1)CC2)c1ccc(C(F)(F)F)cc1	none
Brc1ccc2ncnc(NCc3ccccc3)c2c1	none
N#Cc1nc(COc2ccc(Cl)cc2)oc1N1CCCCCC1	KCNK3 block -8.7 (no result: KCNQ1 act, Kir21 block, KCNQ1 inh, KCNK9 block, hERG protect)
CCCCCCCCNC(=O)/C(C#N)=C/c1ccccc1[N+](=O)[O-]	KCNQ1 inh 7
COc1ccc(C(CC(=O)c2ccccc2)CC(=O)c2ccccc2)cc1	KCNK9 block -7.1
C[C@H]1CN([C@@H](C)CO)C(=O)c2cc(NC(=O)C3CCCCC3)ccc2O[C@H]1CN(C)S(=O)(=O)c1ccccc1	none (no result: KCNQ1 act, Kir21 block, KCNQ1 inh, KCNK9 block, hERG protect)
O=C(NCc1ccccc1)c1onc(CSc2ccc(Cl)cc2)c1C(=O)NCc1ccccc1	none
CC(Sc1nc2ccccc2s1)C(=O)NC1CCCc2ccccc21 (centres undefined)	Kir21 block -5.8
COc1ccccc1-n1c(SCC(=O)NCC2CCCO2)nc2c([nH]c3ccccc32)c1=O (centres undefined)	none
O=C(NCc1ccccn1)c1cc(-c2ccc(Cl)cc2)oc1C(F)(F)F	KCNK9 block -7.36
CCc1ccc(NC(=O)C(=O)NNC(=O)c2ccc(OC)cc2)cc1	KCNQ1 act 77, hERG protect 36
CN(C)S(=O)(=O)c1cc([N+](=O)[O-])ccc1N1CCCCCC1	Kir21 block -4.62
COc1cc(CNCCN2CCOCC2)ccc1OCc1ccc(Cl)cc1	none
Cc1c(C)c2ccc(OC(C)C(=O)NC3CCN(Cc4ccccc4)CC3)cc2oc1=O (centres undefined)	none
COc1ccc(-c2[nH]ncc2N=Nc2cc(C)cc(C)c2)cc1	none
CCOC(=O)CN1C=C(c2ccc3ccccc3n2)C(C[N+](=O)[O-])c2ccccc21 (centres undefined)	KCNQ1 inh 11
COc1ccccc1NC(=O)CCSc1ccc(C)cc1	none
C=CCn1c(O)c(N=NC(=S)Nc2cccc(OC)c2)c2ccccc21	KCNQ1 act 8, hERG protect 25
O=C(CC(SCc1ccco1)c1ccc(O)cc1)c1cccs1 (centres undefined)	Kir21 block -4.75
COc1cc(NC(=O)c2cc(-c3cccnc3)nc3ccc(Br)cc23)cc(OC)c1	none
O=C(COC(=O)c1ccccc1Nc1cccc(C(F)(F)F)c1)NCc1ccco1	KCNK3 block -8.9
CCCc1cc(-c2nc(N)ncc2-c2ccc3c(c2)OCCCO3)c(O)cc1OC	KCNQ1 inh 7
CNC(=O)c1[nH]cnc1C(=O)Nc1ccc(OC)cc1	none
COc1ccc(CCNC(=O)COc2cccc3c2OC(C)(C)C3)cc1OC	Kir21 block -5.75
Cc1ccc(C(=O)OCC(=O)NC2CCCCC2)s1	none
Cc1cccc(C(=O)NCCC(=O)NCc2ccccc2F)c1	none (no result: KCNQ1 act, Kir21 block, KCNQ1 inh, KCNK9 block, hERG protect)
Cc1ccc(-n2ncc3c(=O)n(CC(=O)N4CCN(c5ccccc5F)CC4)cnc32)cc1C	KCNQ1 act 7
COc1ccc(NC(=O)C2(c3ccccc3)CCCC2)cc1	none
CCN1CCN(CC(=O)N2CCCC(C(=O)c3ccc(Oc4ccccc4)cc3)C2)CC1 (centres undefined)	hERG protect 5.5
COc1ccc(/C=N/NC(=O)Nc2cccc3nsnc23)cc1OC	KCNK9 block -6.58
N#Cc1ccncc1S(=O)c1ccc(Cl)cc1 (centres undefined)	none
Cc1ccc(CNC(=O)CCCn2nc(C)n3ccnc3c2=O)cc1	none
CCCOC(=O)/C(C(N)=NCc1ccccc1)=C(\O)OCCC	KCNK9 block -6.6
Cc1ccccc1Cn1nc(C)c(NC(=O)/C=C/c2cnn(C)c2)c1C	none
CC1(NC(=S)Nc2ccccc2)CCS(=O)(=O)C1 (centres undefined)	none
CC(=O)C1=NN(c2ccccc2)C(c2cccs2)N1c1ccccc1 (centres undefined)	KCNQ1 inh 8, KCNK9 block -7.6 (no result: KCNK3 block)
CCOc1ccc2[nH]c(=O)c(CN(CCc3ccccc3)C(=O)N3CCOCC3)cc2c1	none
Cc1cc(C)c(S(=O)(=O)NCC(c2ccco2)N2CCc3ccccc3C2)c(C)c1 (centres undefined)	KCNK9 block -6.83
O=C(O)CN1C(=O)/C(=C\c2cc(Br)ccc2OCc2ccc(Cl)cc2Cl)SC1=S	none
COc1cccc(CC(=O)Nc2nc(-c3cc(OC)ccc3OC)cs2)c1	none
Cc1nc(C)c(-c2ccc(SCc3ccccc3C)nn2)s1	KCNK9 block -7.9
C[n+]1c(/C=C/c2ccc(O)cc2)ccc2ccccc21	none
O=C(NNC(=S)NC(=O)c1ccc(Br)cc1)c1ccc([N+](=O)[O-])cc1	none
CCN(CC)S(=O)(=O)c1cccc(C(=O)OCC(=O)NCCN2C(=O)CSC2=O)c1	none (no result: KCNQ1 act, Kir21 block, KCNQ1 inh, KCNK9 block, hERG protect)
CCCCn1c(CCC)nc([N+](=O)[O-])c1Sc1ccc(Cl)cn1	Kir21 block -4.79
CCCCC(=O)Nc1nc(C)c(-c2csc(Nc3cc(Cl)ccc3OC)n2)s1	KCNQ1 inh 7, KCNK9 block -7.46
COc1ccc(NC(=O)CN2CCN(c3ccccc3C)CC2)cc1	none
COc1ccc(-c2oc3cccnc3c2C#CCO)cc1	none
CCOc1ccc(CCNC(=O)c2ccc(CS(=O)Cc3ccccc3Cl)o2)cc1 (centres undefined)	Kir21 block -4.3
CCCCn1c(SCC(=O)Nc2cc(C)on2)nc2ccsc2c1=O	none
